Experimental data of several laboratories.
Protocols differ between the studies behind these lines.
Target: Mitogen-activated protein kinase 6 (MAPK6, Homo sapiens, UniProt Q16659)

O=C(NCC1CCOCC1)c1n[nH]cc1NC(=O)c1c(F)cccc1F  remaining binding (binding, competition with immobilised ligand; 1 µM): 86%
C[C@@H](c1ccc(-n2cnc3c(N)ncnc32)cc1)N1CCc2nn(C)c(Cc3ccccc3)c2C1=O  remaining binding (binding, competition with immobilised ligand; 0.1 µM): 93%
N[C@H]1CCN(c2nccc(-c3cnn4ncccc34)n2)C1  remaining binding (binding; 1 µM): 98%
CCCCN(CCCC)C(=O)CN1C[C@H](c2cc(OC)c3c(c2)OCO3)[C@@H](C(=O)O)[C@@H]1CC(C)(C)CCC  remaining binding (cell-free assay, competition with immobilised ligand; 1 µM): 100%
F[C@@H]1CCN(c2nccc(-c3cnn4ncccc34)n2)C1  remaining binding (binding; 1 µM): 74%
C=CC(=O)N1CCC(C(=O)NCC(=O)N2CCN(c3nc(-c4cnc(N)nc4C(F)F)nc(N4CCOCC4)n3)CC2)CC1  remaining binding (binding, competition with immobilised ligand; 1 µM): 96%
CN(C(=O)c1ccccc1)c1cc(N(C)c2ccc3c(c2)CCc2ccc(C(=O)NCCN4CCOCC4)cc2C3=O)ccc1F  remaining binding (cell-free assay, competition with immobilised ligand; 1 µM): 100%
C[C@H]1CCN(c2nccc(-c3cnn4ncccc34)n2)C1  remaining binding (binding; 1 µM): 83%
CNC(=O)[C@@H]1CC[C@@H](n2c(-c3ccc4cnccc4c3)nc3ccc(C(=O)NCc4cccc(C(N)=O)c4)cc32)C1  remaining binding (binding, competition with immobilised ligand; 1 µM): 100%
O=C(NCCCN1CCOCC1)c1ccc(Nc2nccc(-c3cc4ccccc4s3)n2)cc1  remaining binding (binding, competition with immobilised ligand; 1 µM): 48%
COc1cnc(Nc2cccc(S(N)(=O)=O)c2)nc1N1CCN(c2ccccc2)C(=O)C1  remaining binding (binding, competition with immobilised ligand; 1 µM): 100%
Cc1cnn2ncc(-c3ccnc(N(C)C)n3)c2c1  remaining binding (binding; 1 µM): 98%
CS(=O)(=O)N1CCCC(NC(=O)[C@H](CCC2CCCCC2)NC(=O)c2ccc(CNC(=O)c3cnc4ccccn34)cc2)C1 (stereo partly shown)  remaining binding (cell-free assay, competition with immobilised ligand; 0.1 µM): 96%
c1cnn2ncc(-c3ccnc(N4CCC45COC5)n3)c2c1  remaining binding (binding; 1 µM): 92%
C[C@@H](c1cccc(C#N)c1)n1cc(Cl)cc(C(N)=O)c1=N  remaining binding (cell-free assay, competition with immobilised ligand; 1 µM): 100%
O=C(c1ccc(Nc2ncc(Cl)c(-c3ccc(Cl)s3)n2)cc1)N1CCC(N2CCCC2)CC1  remaining binding (binding, competition with immobilised ligand; 1 µM): 0%
CCN1CCN(Cc2ccc(C(=O)Nc3ccc(C)c(Oc4ccc5c(c4)CC(=O)N5)c3)cc2C(F)(F)F)CC1  remaining binding (binding, competition with immobilised ligand; 1 µM): 100%
CN(C)c1nccc(-c2cnc3ncccn23)n1  remaining binding (binding; 1 µM): 93%
C[C@@]1(Cc2ccc(C#N)cc2)C(=O)N(c2cc(Cl)cc(Cl)c2)c2ncc(C(=O)NC3(c4nc(C5CCC5)no4)CC3)n21  remaining binding (cell-free assay, competition with immobilised ligand; 1 µM): 100%
Cc1cnc(Nc2ccc(C(=O)N3CCC(N4CCCC4)CC3)cc2)nc1-c1cc2ccccc2s1  remaining binding (binding, competition with immobilised ligand; 1 µM): 0.1%
CN(C)c1nccc(-c2cnn3ncccc23)n1  remaining binding (binding; 1 µM): 100%
Cn1nc(C(=O)NCc2ccc(C(=O)O)cc2)cc1-c1ccc2[nH]ccc2c1  remaining binding (cell-free assay, competition with immobilised ligand; 0.1 µM): 100%
